# Source: PubChem BioAssay (Johns Hopkins Ion Channel Center)
# KCNQ1 inh: inhibitors of human KCNQ1 channel, primary screen, cell-based, thallium flux, high-throughput | CHO-K1 KCNQ1, FluxOR thallium flux fluorescence; hits give high values | Potassium voltage-gated channel subfamily KQT member 1 (Homo sapiens), P51787 | B-score at 10 µM | 1.3% of 310,000 active;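 active = compounds whose thallium flux B-score, printed positive for inhibition, exceeds three library SD while starting fluorescence stays within three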;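 note: channel opened by potassium depolarization with thallium stimulus after 20 min compound exposure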
# hERG protect: hERG rescue from dofetilide block, primary screen, cell-based, CHO-hERG, FluxOR thallium flux, dofetilide IC70 | Voltage-gated inwardly rectifying potassium channel KCNH2 (Homo sapiens), Q12809 | dofetilide IC70 present | activation (rescue from dofetilide block), less the hit threshold, % at 10 µM | 0.51% of 310,000 active | AID 1511, 2009;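 active = activation above the mean of controls blocked by dofetilide plus 5 SD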;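 note: thallium influx through hERG after potassium depolarization seen as dye fluorescence rise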
# KCNK3 inh: human KCNK3 channel inhibitors, primary screen, CHO cells, FluxOR thallium flux, B-score; FluxOR fluorescence; hits give low values; B-score at 10 µM; 0.84% of 340,000 active;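 active = B-score under library mean minus 4 SD, starting fluorescence ratio at most library mean plus 5 SD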;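 note: more negative B-score means stronger inhibition of thallium flux through KCNK3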
# KCNQ1 act: potentiators or activators of KCNQ1 channel, primary screen, cell-based, thallium flux, high-throughput; Potassium voltage-gated channel subfamily KQT member 1 (Homo sapiens), P51787; B-score at 10 µM; CHO-K1 KCNQ1, thallium flux FluxOR fluorescence; hits give high values; AID 2648, 2010; 0.35% of 310,000 active;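 active = fluorescence ratio B-score, a plate-corrected score, at least three library SD, with initial intensity B-score within 5 SD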
#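 System: Stable KCNQ1 CHO-K1 line | Incubation: 90 min dye loading and 20 min compound exposure, both at room temperature | Measure: Ratio B score | Medium: Assay buffer for compound exposure, DMSO matched across wells | Compound dosing: Single-concentration screen | Probe or stimulus: K+/Tl+ depolarizing stimulus | Measured by: Kinetic FluxOR fluorescence, 10 s baseline plus 110 s post-stimulus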
# KCNK9 inh: KCNK9 potassium channel inhibitors, primary screen, HEK293 cells, thallium flux; AID 488922, 2010; B-score at 10 µM; FluxOR thallium flux fluorescence; hits give low values; 1.2% of 310,000 active;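 active = ratio B-score over 3 SD below the library mean, with starting fluorescence within 5 SD of its mean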;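 note: negative B-score means less thallium flux so channel inhibition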
# Target sequence (Q9NPC2 whole entry, looked up): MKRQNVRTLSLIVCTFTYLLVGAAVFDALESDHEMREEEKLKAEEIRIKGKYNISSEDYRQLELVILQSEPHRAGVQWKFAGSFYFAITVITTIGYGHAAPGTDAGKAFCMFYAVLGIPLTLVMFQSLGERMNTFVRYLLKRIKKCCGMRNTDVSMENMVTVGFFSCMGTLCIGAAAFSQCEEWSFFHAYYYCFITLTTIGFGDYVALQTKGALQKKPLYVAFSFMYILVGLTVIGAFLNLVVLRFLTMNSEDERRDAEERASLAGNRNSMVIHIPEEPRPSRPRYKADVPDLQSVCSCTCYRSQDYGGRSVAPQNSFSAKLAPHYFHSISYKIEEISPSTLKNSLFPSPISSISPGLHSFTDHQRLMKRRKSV
# Kir21 inh: inhibitors of mouse Kir2.1 inward-rectifier potassium channel. Inward rectifier potassium channel 2 (Mus musculus), P35561. HEK293-Kir2.1, FluxOR thallium flux fluorescence; hits give low values. B-score at 10 µM. 0.85% of 310,000 active;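 active = fluorescence ratio B-score at or below minus 3 SD of library scores, with starting-brightness B-score within 2 SD, cut at about -4.2 in these data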;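 note: channel flux triggered by added potassium and thallium sulfate stimulus; B-score of peak minus minimum fluorescence over baseline after thallium stimulus; more negative B-score means stronger Kir2.1 block with less thallium influx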
# KCNQ1 block val: KCNQ1 potassium channel inhibitors, confirmation, cell-based, Tl flux, duplicate; shares compounds with KCNQ1 inh; KCNQ1 cell line, FluxOR thallium flux fluorescence; inhibition, % at 10 µM; AID 588353, 2011; 93% of 1,600 active;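 active = primary screen active, with duplicate mean exceeding buffer control mean plus 3 SD of buffer wells, cut at about 28% in these data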;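 note: 0% = buffer control ratio and 100% = XE991 inhibitor control ratio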
# CHO Tl flux: thallium flux effects in parental CHO cells, counter-screen for KCNQ1 inhibitor project, cell-based, Tl flux. shares compounds with KCNQ1 inh. parental CHO-K1, FluxOR thallium flux fluorescence ratio; hits give low values; zero means no signal rise above baseline. fluorescence ratio (Tl flux) at 10 µM. 21% of 1,600 active. AID 588366, 2011;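 active = mean of duplicate thallium-flux fluorescence ratios in parental host cells more than 5 SD below the buffer control mean, cut at about 0.38 in these data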;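 note: ratio is peak minus minimum fluorescence divided by baseline fluorescence; actives read low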
# KCNQ1 APC inh: KCNQ1 channel inhibitors, confirmation, orthogonal assay, cell-based, automated electrophysiology | KCNQ1-CHO cells, automated patch clamp current | shares compounds with KCNQ1 inh | 20% of 490 active | calls only at 10 µM | AID 624120, 2012;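 active = KCNQ1 current drop exceeding 3 SD of negative control wells, seen in both duplicate runs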;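 note: steady state current during a 2 s step from -80 to +40 mV; negative values mean current inhibition and positive values mean potentiation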
# KCNQ2 inh: KCNQ2 channel inhibition, selectivity assay for KCNQ1 inhibitor project, cell-based | 71% of 1,600 active | inhibition, % at 10 µM | shares compounds with KCNQ1 inh | KCNQ2 cells, FluxOR thallium flux fluorescence;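 active = mean percent inhibition of the KCNQ2 thallium signal more than 5 SD above the buffer-only control wells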;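 note: KCNQ2 expressed in CHO cells; 0% = buffer control wells and 100% = XE-991 inhibitor control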
# KCNQ1 KCNE1 spec: KCNQ1/KCNE1 channel inhibition, selectivity assay for KCNQ1 inhibitor project, CHO-K1 cells, thallium flux, FluxOR; shares compounds with KCNQ1 inh; FluxOR thallium flux fluorescence; inhibition, % at 10 µM; 77% of 1,600 active; AID 652147, 2013;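 active = mean percent inhibition of duplicate wells above the buffer-only control mean plus 3 SD of those controls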;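 note: 0% = buffer only wells and 100% = XE-991 inhibitor control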
# KCNK9 block conf: KCNK9 potassium channel inhibitors, confirmation, HEK293 cells, thallium flux, duplicate; AID 492992, 2010; 43% of 4,900 active; shares compounds with KCNK9 inh; inhibition, % at 10 µM; FluxOR thallium flux fluorescence;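 active = thallium signal inhibited by more than 5 SD of the compound-free buffer control wells, on both duplicate plates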;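 note: 0% = assay buffer control wells without compound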
# Kir2-1 spec: mouse Kir2.1 channel inhibition, confirmation, selectivity assay for KCNK9 modulator project, cell-based, HEK293, thallium flux. 4% of 4,900 active. inhibition, % at 10 µM. AID 492993, 2010. shares compounds with KCNK9 inh. Kir2.1 cells, FluxOR thallium flux fluorescence;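 active = thallium signal drop more than 5 SD beyond the mean of the no-compound control wells, seen in both duplicate plates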;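 note: signal is fluorescence rise after thallium addition divided by baseline fluorescence; plate controls were assay buffer only for no effect and full block by chlorpromazine control for full effect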
# KCNK9 uninduced: thallium flux in non-induced HEK293 cells, confirmation, counter-screen for KCNK9 inhibitor project, cell-based, second counter screen, non-induced KCNK9-HEK293; FluxOR thallium flux; inhibition, % at 10 µM; shares compounds with KCNK9 inh; AID 492997, 2010; 40% of 4,900 active;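 active = thallium signal drop beyond 5 SD of the untreated control mean, on both duplicate plates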;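 note: plate controls were buffer only IC0 wells for no effect and SID17386958 at its maximal inhibitory level for full effect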
# KCNK3 confirm: retest of human KCNK3 channel inhibitors, confirmation, CHO cells, FluxOR thallium flux, triplicate; shares compounds with KCNK3 inh; FluxOR fluorescence; 0% buffer, 100% carvedilol maximal block; ratio percent of control, % at 10 µM; 99% of 2,400 active; AID 651638, 2012;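 active = ratio percent of control, averaged over triplicates, above buffer control mean plus 5 SD, cut at about 64% in these data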;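 note: ratio is the fluorescence rise from min to max over baseline after thallium stimulus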
# KCNK3 noninduced: thallium flux inhibition in non-induced cells, primary screen, counter-screen for KCNK3 inhibitor project, cell-based, non-induced KCNK3 line, FluxOR thallium, triplicate; shares compounds with KCNK3 inh; non-induced KCNK3 parental cells; hits give low values; thallium flux ratio (lower = more inhibition) at 10 µM; 40% of 2,400 active; AID 651747, 2012;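 active = thallium flux ratio, averaged over three wells, more than 5 SD below the buffer control mean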;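 note: host cells are CHO cells without KCNK3 induction; ratio is peak minus trough fluorescence over baseline then normalized to buffer controls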
# The depositor's hits bear a star; i = inactive; / = no result given; + = active, no number. This is a sample that favours compounds with a hit; in the whole collection about 3.7% have one here.
SMILES,KCNQ1 inh,hERG protect,KCNK3 inh,KCNQ1 act,KCNK9 inh,Kir21 inh,KCNQ1 block val,CHO Tl flux,KCNQ2 inh,KCNQ1 KCNE1 spec,KCNK3 confirm,KCNK3 noninduced,others
COc1cc2c(cc1OC)C(c1ccc(-c3ccccc3Cl)o1)=NCC2,12*,-31.1,-12*,i,i,0.01,136.5*,0.37*,145.0%*,196.5%*,100.7*,0.125*,
COc1ccc(Cl)cc1C(=O)Nc1ccccc1N1CCCCC1,7*,-12.1,-8.94*,i,-8.86*,-0.43,103.0*,0.413,98.7%*,146.5%*,106.7*,i,KCNQ1 APC inh=i;KCNK9 block conf=49.5%*;Kir2-1 spec=i;KCNK9 uninduced=45.5%*
CCOC(=O)C1CCN(c2c(C(=O)c3ccccc3)cnc3ccc(CC)cc23)CC1,7*,-7.0,-11.6*,i,-11.1*,1.09,134.5*,0.395,128.3%*,192.5%*,109.7*,i,KCNK9 block conf=28.0%*;Kir2-1 spec=i;KCNK9 uninduced=33.5%*
O=C(Nc1cccnc1)c1cc(-c2ccc(Br)cc2)nc2ccccc12,8*,-18.4,-15.4*,i,-9.7*,-0.16,142.5*,0.25*,139.3%*,+,143.0*,i,KCNK9 block conf=33.0%*;Kir2-1 spec=i;KCNK9 uninduced=i
COc1ccc(C(=O)C[n+]2ccc(N(C)C)cc2)cc1,i,-14.6,i,i,i,0.7,/,/,/,/,/,/,
